Legend:
[1] = Growth inhibition of human HT-29 cells at 10 uM after 48 hrs by SRB assay relative to control; format: functional; settings: HT-29, 48 h, read-out: GI
Summary of the method: (§1)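 NCI 60-cell-line panel, nine tumor subpanels; compounds tested at a single dose of 10 μM in the primary screen.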

[2] = Growth inhibition of human KM12 cells at 10 uM after 48 hrs by SRB assay relative to control; format: functional; settings: KM12, 48 h, read-out: GI; summary of the method: as §1
[3] = Growth inhibition of human PC3 cells at 10 uM after 48 hrs by SRB assay relative to control; format: functional; settings: PC-3, 48 h, read-out: GI; summary of the method: as §1
[4] = Growth inhibition of human Caki1 cells at 10 uM after 48 hrs by SRB assay relative to control; format: functional; settings: CAKI-1, 48 h, read-out: GI; summary of the method: as §1
Cancer cell lines [5] = assay: Potency index, ratio of 5-fluorouracil GI50 to compound GI50 for human breast cancer cells; format: functional
Summary of the method: (§2)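 GI50 for each cell line came from NCI panel testing over a 5-log dose range, with 5-fluorouracil tested alongside as the reference drug. The index relates the 5-fluorouracil GI50 to the compound GI50 within each tumour subpanel.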

[6] = Growth inhibition of human breast cancer cells after 48 hrs by SRB assay; format: functional; settings: Cancer cell lines
Summary of the method: (§3)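 Follow-up NCI panel testing over a 5-log dose range for each cell line. GI50, TGI and LC50 were monitored, with 5-fluorouracil run as the positive control. Values are grouped by tumour subpanel.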

[7] = Growth inhibition of human HOP92 cells at 10 uM after 48 hrs by SRB assay relative to control; format: functional; settings: HOP-92, 48 h, read-out: GI; summary of the method: as §1
Cancer cell lines [8] = assay: Potency index, ratio of 5-fluorouracil GI50 to compound GI50 for human colon cancer cells; format: functional; summary of the method: as §2
[9] = Growth inhibition of human RPMI8226 cells at 10 uM after 48 hrs by SRB assay relative to control; format: functional; settings: RPMI-8226, 48 h, read-out: GI; summary of the method: as §1
Cancer cell lines [10] = assay: Potency index, ratio of 5-fluorouracil GI50 to compound GI50 for human non-small cell lung cancer cells; format: functional; summary of the method: as §2
[11] = Growth inhibition of human HCT15 cells at 10 uM after 48 hrs by SRB assay relative to control; format: functional; settings: HCT-15, 48 h, read-out: GI; summary of the method: as §1
[12] = Growth inhibition of human HCC2998 cells at 10 uM after 48 hrs by SRB assay relative to control; format: functional; settings: HCC 2998, 48 h, read-out: GI; summary of the method: as §1
[13] = Growth inhibition of human renal cancer cells after 48 hrs by SRB assay; format: functional; settings: Cancer cell lines; summary of the method: as §3
[14] = Growth inhibition of human melanoma cells after 48 hrs by SRB assay; format: functional; settings: Melanoma cell; summary of the method: as §3
[15] = Growth inhibition of human prostate cancer cells after 48 hrs by SRB assay; format: functional; settings: Cancer cell lines; summary of the method: as §3
Cancer cell lines [16] = assay: Potency index, ratio of 5-fluorouracil GI50 to compound GI50 for human prostate cancer cells; format: functional; summary of the method: as §2
[17] = Growth inhibition of human NCI-322M cells at 10 uM after 48 hrs by SRB assay relative to control; format: functional; settings: read-out: GI; summary of the method: as §1
[18] = Growth inhibition of human SW620 cells at 10 uM after 48 hrs by SRB assay relative to control; format: functional; settings: SW-620, 48 h, read-out: GI
Summary of the method: (§4)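 Primary screen across the full NCI 60 human tumour cell line panel, which covers nine tumour subpanels. A single dose of 10 μM was applied to each line, and growth was recorded for each cell line.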

[19] = Growth inhibition of human U251 cells at 10 uM after 48 hrs by SRB assay relative to control; format: functional; settings: U-251, 48 h, read-out: GI; summary of the method: as §4
Dihydrofolate reductase = molecular target: T1, Dihydrofolate reductase (Bos taurus, UniProt P00376); assay: Inhibition of bovine liver DHFR preincubated for 2 mins followed by addition of FH2 as substrate and NADPH
T1 sequence (P00376 whole entry): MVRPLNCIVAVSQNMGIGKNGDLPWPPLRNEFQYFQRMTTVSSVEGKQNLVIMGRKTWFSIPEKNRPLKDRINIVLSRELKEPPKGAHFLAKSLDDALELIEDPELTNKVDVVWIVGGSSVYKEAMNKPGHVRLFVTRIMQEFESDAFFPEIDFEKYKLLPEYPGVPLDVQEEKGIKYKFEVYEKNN

[20] = Growth inhibition of human SF295 cells at 10 uM after 48 hrs by SRB assay relative to control; format: functional; settings: SF-295, 48 h, read-out: GI; summary of the method: as §1
Melanoma cell = assay: Potency index, ratio of 5-fluorouracil GI50 to compound GI50 for human melanoma cells; format: functional; summary of the method: as §2
[21] = Growth inhibition of human SK-MEL-28 cells at 10 uM after 48 hrs by SRB assay relative to control; format: functional; settings: SK-MEL-28, 48 h, read-out: GI; summary of the method: as §4
Cancer cell lines [22] = assay: Potency index, ratio of 5-fluorouracil GI50 to compound GI50 for human renal cancer cells; format: functional; summary of the method: as §2
Cancer cell lines [23] = assay: Potency index, ratio of 5-fluorouracil GI50 to compound GI50 for human ovarian cancer cells; format: functional; summary of the method: as §2
[24] = Growth inhibition of human OVCAR3 cells at 10 uM after 48 hrs by SRB assay relative to control; format: functional; settings: OVCAR-3, 48 h, read-out: GI; summary of the method: as §1
[25] = Growth inhibition of human M14 cells at 10 uM after 48 hrs by SRB assay relative to control; format: functional; settings: M14, 48 h, read-out: GI; summary of the method: as §1
[26] = Growth inhibition of human MDA-MB-231 cells at 10 uM after 48 hrs by SRB assay relative to control; format: functional; settings: MDA-MB-231, 48 h, read-out: GI; summary of the method: as §1
[27] = Growth inhibition of human leukemia cells after 48 hrs by SRB assay; format: functional; settings: Leukemia cell; summary of the method: as §3
[28] = Growth inhibition of human NCI-H460 cells at 10 uM after 48 hrs by SRB assay relative to control; format: functional; settings: NCI-H460, 48 h, read-out: GI; summary of the method: as §1
[29] = Growth inhibition of human IGROV1 cells at 10 uM after 48 hrs by SRB assay relative to control; format: functional; settings: IGROV-1, 48 h, read-out: GI; summary of the method: as §1
[30] = Growth inhibition of human MCF7 cells at 10 uM after 48 hrs by SRB assay relative to control; format: functional; settings: MCF7, 48 h, read-out: GI; summary of the method: as §1
[31] = Growth inhibition of human UACC62 cells at 10 uM after 48 hrs by SRB assay relative to control; format: functional; settings: UACC-62, 48 h, read-out: GI; summary of the method: as §4
[32] = Growth inhibition of human OVCAR8 cells at 10 uM after 48 hrs by SRB assay relative to control; format: functional; settings: OVCAR-8, 48 h, read-out: GI; summary of the method: as §1

Compound: COc1cc2nc(SCc3cc(OC)c(OC)c(OC)c3)n(Cc3ccccc3)c(=O)c2cc1OC
- inhibition of growth at 10 µM [1]: 89.4%
- inhibition of growth at 10 µM [2]: 84.6%
- inhibition of growth at 10 µM [3]: 51.2%
- inhibition of growth at 10 µM [4]: 74.3%
- RatioGI50 (Cancer cell lines [5]): 2 - 10
- GI50 [6]: 2.5 µM
- LC50 [6]: 99.3 µM
- TGI [6]: 47.4 µM
- inhibition of growth at 10 µM [7]: 37.4%
- RatioGI50 (Cancer cell lines [8]): 2 - 10
- inhibition of growth at 10 µM [9]: 45.3%
- RatioGI50 (Cancer cell lines [10]): 2 - 10
- inhibition of growth at 10 µM [11]: 79.9%
- inhibition of growth at 10 µM [12]: 59.2%
- GI50 [13]: 4.7 µM
- LC50 [13]: 85.7 µM
- TGI [13]: 49.1 µM
- GI50 [14]: 2.6 µM
- LC50 [14]: 78.7 µM
- TGI [14]: 45.9 µM
- GI50 [15]: 4 µM
- LC50 (concentration killing 50% of cells) [15]: > 100 µM
- TGI [15]: > 100 µM
- RatioGI50 (Cancer cell lines [16]): 2 - 10
- inhibition of growth at 10 µM [17]: 54.6%
- inhibition of growth at 10 µM [18]: 66.6%
- inhibition of growth at 10 µM [19]: 71%
- IC50 (Dihydrofolate reductase): 2 µM
- inhibition of growth at 10 µM [20]: 80.3%
- RatioGI50 (Melanoma cell): 2 - 10
- inhibition of growth at 10 µM [21]: 60.8%
- RatioGI50 (Cancer cell lines [22]): 2 - 10
- RatioGI50 (Cancer cell lines [23]): 2 - 10
- inhibition of growth at 10 µM [24]: 93.8%
- inhibition of growth at 10 µM [25]: 85.2%
- inhibition of growth at 10 µM [26]: 64%
- GI50 [27]: 1.9 µM
- TGI [27]: > 100 µM
- CC50 ([27]; read-out: LC50 (the source's name)): > 100 µM
- inhibition of growth at 10 µM [28]: 77.7%
- inhibition of growth at 10 µM [29]: 60.8%
- inhibition of growth at 10 µM [30]: 89.9%
- inhibition of growth at 10 µM [31]: 76.6%
- inhibition of growth at 10 µM [32]: < 10%

Source: ChEMBL document CHEMBL3860041, “Synthesis, biological evaluation and molecular modeling study of some new methoxylated 2-benzylthio-quinazoline-4(3H)-ones as nonclassical antifolates” (Bioorg Med Chem Lett, 2016)
